# According to ChEMBL document CHEMBL1129305, “Drug delivery systems. 2. Camptothecin 20-O-poly(ethylene glycol) ester transport forms” (J Med Chem, 1996):
# Experiments:
# [1] = Half life in PBS buffer (pH 5.6) at 37 degree C; assay type: ADME
# In short: (§1)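 Hydrolysis run at 37 °C in PBS, pH 5.6 or pH 7.4 as stated in the line. Half-life is the time for loss of the ester. Runs done in duplicate, with SD ±10%.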
# [2] = Half life in PBS buffer (pH 7.4) at 37 degree C; assay type: ADME; in short: as §1
# [3] = Half life in rat plasma at 37 degree C; assay type: ADME, organism-based
# In short: (§2)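 Ester incubated at 37 °C in rat or human plasma. Half-life recorded as disappearance of the transport form, with release of parent drug also followed over time. Runs done in duplicate, with SD ±10%.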
# Mus musculus [4] = assay: Percentage of increased life expectancies (ILS) of mice at a dose of 16 mg/kg camptothecin; ILS = (T/C-1) X 100; assay type: functional
# In short: (§3)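 Mice bearing P388 leukemia dosed ip on days 1–5 to a total of 16 mg/kg camptothecin equivalents, given as aqueous solution or lipid suspension. Groups were 10–20 mice against untreated controls, with survivors counted at 40 days. Read-outs were mean time to death, T/C and ILS = (T/C−1)×100, compared by Student t test assuming equal variances.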
# Mus musculus [5] = assay: Mean time to death at a dose of 16 mg/kg of camptothecin, mice dosed days 1-5; assay type: ADME, organism-based; design: dose 16 mg/kg; details: in vivo; in short: as §3
# Mus musculus [6] = assay: Ratio between mean time to death of treated versus control (survivors at 40 days) at a dose of 16 mg/kg of camptothecin, mice dosed days 1-5; assay type: functional; in short: as §3
# [7] = Half life in human plasma at 37 degree C; assay type: ADME, organism-based; in short: as §2
# [8] = Half life in PBS buffer (pH 7.4) at 37 degree C (DMSO employed as cosolvent); assay type: ADME; details: PBS buffer with DMSO as cosolvent
# In short: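 Hydrolysis run at 37 °C in PBS pH 7.4 with DMSO as cosolvent. Half-life recorded in duplicate, with SD ±10%.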
SMILES,half-life [1],half-life [2],half-life [3],ILS at 16 mg/kg (Mus musculus [4]),Mean time to death (Mus musculus [5]),T/C (Mus musculus [6]),half-life [7],half-life [8]
CC[C@@]1(OC(=O)CN)C(=O)OCc2c1cc1n(c2=O)Cc2cc3ccccc3nc2-1.O=C(O)C(F)(F)F,960 min,210 min,30 min,64%,21.7 days,1.64,15 min,–
CC[C@@]1(OC(C)=O)C(=O)OCc2c1cc1n(c2=O)Cc2cc3ccccc3nc2-1,–,–,–,–,–,–,–,> 3 days
CC[C@@]1(O)C(=O)OCc2c1cc1n(c2=O)Cc2cc3ccccc3nc2-1 [CAMPTOTHECIN],–,–,–,193%,38.7 days,2.93,–,–
